CHT block: inhibits the human high affinity choline transporter; B-score at 10 µM; CHT-expressing cells, membrane potential dye, choline response; stronger effect = lower value; 310,000 compounds, 0.86% hits;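 active means B-score over 3 SD under the library average, and starting fluorescence ratio not unusually high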;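 further: choline stimulus applied at its EC90 after an EC20 pre-addition; B-score computed on integrated fluorescence ratio after choline addition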
procasp3 activ: procaspase-3 (human) activation | activation, % at 8.5 µM | 330,000 compounds, 0.11% hits | recombinant procaspase-3 D3A, Ac-DEVD-pNA absorbance 405 nm | P42574;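 active means activation above the mean of all tested compounds plus 3 SD, cut at about 21% in these data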;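 further: 0% = DMSO alone and 100% = DMSO wells spiked with extra 5 µM PC-3 D3A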
Target sequence (P42574 whole entry D9A/D28A/D175A): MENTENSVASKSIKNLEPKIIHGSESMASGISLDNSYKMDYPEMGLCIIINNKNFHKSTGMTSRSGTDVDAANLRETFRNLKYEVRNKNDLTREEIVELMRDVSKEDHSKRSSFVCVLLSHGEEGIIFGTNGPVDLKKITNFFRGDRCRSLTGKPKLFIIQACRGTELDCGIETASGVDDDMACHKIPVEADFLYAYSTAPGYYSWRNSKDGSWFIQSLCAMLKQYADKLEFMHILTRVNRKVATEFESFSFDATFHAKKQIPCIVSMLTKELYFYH
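Compound: 8.5 µM single point, 0.8% DMSO / Material: Autoprocessing-dead procaspase-3 D3A mutant enzyme / Timing: 1 h preincubation plus 2 h reaction at 25 °C / Medium: Zinc-free HEPES/NaCl buffer with 0.01% Triton X-100 at pH 7.4 / Technique: 405 nm absorbance of p-nitroaniline, reads at 0 and 120 min / Repeats: one well per compound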
CHT allo act: allosterically activates the human high affinity choline transporter; B-score at 10 µM; 310,000 compounds, 0.49% hits; AID 488977; CHT-expressing cells, membrane potential dye, choline EC20; stronger effect = higher value; LV-AA mutant CHT in HEK293 cells; Q9GZV3;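 active means initial fluorescence not abnormally high and integrated response B-score, plate-corrected, over 3 SD above library mean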
procasp7 counter: counter-screen for procaspase-3 activators: activators of human procaspase-7; activation, % at 8.5 µM; recombinant procaspase-7, Ac-DEVD-pNA absorbance 405 nm; D23A/D198A/D206A triple mutant, cannot self-cleave; scale: DMSO 0, 5 µM enzyme 100; 330,000 compounds, 0.093% hits; P55210; AID 463210;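 active means percent activation above the screen-wide mean plus 3 SD, cut at about 25% in these data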
Target sequence (P55210 whole entry D23A/D198A/D206A): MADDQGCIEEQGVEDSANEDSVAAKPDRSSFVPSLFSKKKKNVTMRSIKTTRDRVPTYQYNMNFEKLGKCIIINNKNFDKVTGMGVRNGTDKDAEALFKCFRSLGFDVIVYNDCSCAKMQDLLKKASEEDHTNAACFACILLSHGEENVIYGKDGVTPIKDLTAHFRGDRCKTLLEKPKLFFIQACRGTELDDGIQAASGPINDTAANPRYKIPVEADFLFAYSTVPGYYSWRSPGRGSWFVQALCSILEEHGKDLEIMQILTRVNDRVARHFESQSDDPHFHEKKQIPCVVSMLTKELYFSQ
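System: Procaspase-7 triple mutant (PC-7 D3A); measure: % activation from two-timepoint absorbance difference, scaled to controls; times: 1 h compound preincubation, 2 h substrate cleavage, 25 °C; also added: Ac-DEVD-pNA substrate, 400 µM as added; measured by: Epi-absorbance of released pNA at 405 nm, two timepoints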
CHT act confirm: confirmation of human choline transporter (CHT) activators; shares compounds with CHT allo act; CHT-expressing cells, membrane potential dye fluorescence (FDSS); % of choline EC20–EC90 response window; HEK293 expressing CHT LV-AA mutant; choline added at its EC20; activation, % at 10 µM; 2,500 compounds, 91% hits; AID 504833;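 active means primary screen active, with duplicate mean activation above negative control mean plus 3 SD, cut at about 11% in these data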
HEK293 MP dye: counter-screen for CHT activators: effect in parental HEK293 cells; shares compounds with CHT allo act; membrane potential dye fluorescence (FDSS); measured after EC20 choline addition; ratio readout change at 10 µM, hits read low; 2,500 compounds, 62% hits; AID 623908;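 active means duplicate-averaged ratio beyond 3 SD from buffer wells, up or down, though filed actives are nearly all decreases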
An asterisk follows results filed as active; i = inactive; . = no result given. Rows were chosen to be rich in hits. Some 1.3% of all compounds tested hit in one or more screens of this group.

SMILES | CHT block | procasp3 activ | CHT allo act | procasp7 counter | CHT act confirm | HEK293 MP dye
COc1ccc(C)cc1Nc1n[n+](-c2ccccc2)c(-c2ccc(OC)c(OC)c2OC)s1 | i | -4 | 9.9* | -9 | 15* | i
CCOC(=O)c1cnc2ccc(Br)cc2c1NCCO | i | 1 | i | 0 | . | .
CCCN(CC(=O)Nc1ccccc1C)C(=O)c1cccc(S(=O)(=O)N2CCc3ccccc3C2)c1 | i | 6 | 6.9* | -7 | 6 | i
CC(NCc1cc(Br)ccc1OCC(N)=O)C12CC3CC(CC(C3)C1)C2 (stereo unspecified) | i | 8 | 11* | 8 | 23* | i
CCOC(=O)c1oc2ccc(CNCCO)c(Cl)c2c1C | i | -1 | 8.3* | 1 | 37* | -29*
Cc1nn(-c2ccccc2)c(Cl)c1CN(C(=O)CCl)c1cccc2ccccc12 | i | -1 | 9* | -13 | 36* | i
C=CCn1c(SCC(=O)NCC2CCCO2)nnc1-c1ccncc1 (stereo unspecified) | . | 9 | . | 1 | . | .
CCn1cc(C(=O)NCc2ccc(Cl)cc2)c(=O)c2cc(S(=O)(=O)N(C)C)ccc21 | i | -2 | i | 7 | . | .
COc1ccc(-c2cn3ccccc3n2)cc1OC | i | 4 | i | 12 | 21* | -38*
Cc1nc2ccccn2c1-c1ccnc(=S)[nH]1 | i | -23 | 6.8* | -31 | 37* | -35*
Clc1ccc2c(N3CCOCC3)ccnc2c1 | i | 6 | i | 3 | 50* | -50*
C=CCOc1ccccc1CNCCNC(=O)c1nonc1N | i | 3 | i | 2 | . | .
CCN(CC)c1cc(C)c2cc(NC(=O)CNC(C)=O)ccc2n1 | i | -3 | 6.5* | 8 | 56* | -31*
COc1ccc(C(CNC(=O)c2cccc(S(=O)(=O)NCc3ccccc3)c2)N2CCOCC2)cc1 (stereo unspecified) | i | 5 | i | -1 | . | .
Cc1cccc(-c2cc3nc(C)cc(NCCCn4ccnc4)n3n2)c1 | i | -7 | 9.6* | 6 | 51* | -59*
Cc1sc2nc(CN3CCCC3)nc(N3CCN(C(=O)c4ccco4)CC3)c2c1C | i | 3 | 7.3* | 7 | 46* | -39*
COc1ccc(NC(=O)CCNS(=O)(=O)c2cccc3nsnc23)c(OC)c1 | i | 1 | i | 10 | . | .
CC(=O)c1ccc(Nc2cc(C)nc3ccc(C)cc23)cc1 | i | -5 | i | -1 | . | .
CCCn1ncc(CN2CCC(n3nccc3NC(=O)CCc3ccccc3)CC2)c1C | i | 2 | i | -7 | . | .
O=C(NC(=S)N1CCN(c2nc(-c3ccccc3)cs2)CC1)c1cncc(Br)c1 | i | -3 | i | -7 | . | .
O=C(CCN1CCN(Cc2ccccc2)CC1)NNC(=O)Nc1cccc([N+](=O)[O-])c1 | i | . | i | . | . | .
Cn1c(=O)c2c(ncn2CCCC(=N)N2CCOCC2)n(C)c1=O | i | -2 | 11* | 4 | 78* | -72*
Cc1ccsc1/C=N/NC(=O)c1c[nH]c2ccccc12 | i | 0 | i | -3 | . | .
COc1ccc(OCC(=O)OCC(=O)NC2CCCCC2C)cc1 (stereo unspecified) | . | 2 | . | 4 | . | .
Cc1c(OCC(=O)NCCCN2CCCC2=O)ccc2c3c(c(=O)oc12)CCCC3 | i | 9 | i | 6 | . | .
SMILES | CHT block | procasp3 activ | CHT allo act | procasp7 counter | CHT act confirm | HEK293 MP dye
CC1(C)OC2C(O1)[C@@H](CO)O[C@H]2n1cnc2c(N)ncnc21 (stereo partly specified) | i | 4 | i | 3 | . | .
C=CCOc1ccc(Br)cc1CNCCCN1CCOCC1 | i | 4 | i | 3 | 29* | i
Cc1sc2nc(SCc3ccc(C(=O)O)cc3)n(Cc3ccco3)c(=O)c2c1C | i | -12 | 6.7* | -3 | 32* | i
O=C(CN1C(=O)CCC1=O)Nc1nc(-c2ccccn2)cs1 | i | -5 | i | 3 | . | .
CC(C)NC(=O)C1COc2ccccc2O1 (stereo unspecified) | i | 3 | i | 14 | . | .
COc1cc2ncc(S(=O)(=O)c3ccccc3)c(N3CCC4(CC3)OCCO4)c2cc1OC | i | 0 | i | 4 | . | .
CCn1cc(C(=O)OCC(=O)Nc2c(C)n(C)n(-c3ccccc3)c2=O)c(=O)c2ccc(C)nc21 | i | 2 | 11* | 3 | 78* | -72*
O=[N+]([O-])C(/C=C(\Cl)[N+](=O)[O-])=C1N(Cc2ccc(Cl)nc2)CCN1Cc1ccc(Cl)nc1 | i | 1 | i | -4 | . | .
COc1ccc2[nH]c3c(c2c1)CCN1C(=O)C(CC(=O)NC/C=C(\C)CCC=C(C)C)C[C@H](C(=O)N(C(C)C)C(C)C)[C@@]31C (stereo partly specified) | . | -4 | . | 7 | . | .
COCCn1c(SCC(=O)NN2C(=O)NC(C)(c3ccccc3)C2=O)nnc1-c1ccncc1 (stereo unspecified) | . | 7 | . | 14 | . | .
COC(=O)CCCC1=CC2=C(c3ccccc3)C(=O)C(C)(OC(=O)C3CCCC3)C(=O)C2=CN1C1CC1 (stereo unspecified) | i | 8 | 10* | -7 | 0 | i
CCC(=O)N1CCN(c2ccnc3cc(Cl)ccc23)CC1 | i | -1 | 7.6* | 8 | 68* | -63*
COc1ccccc1N1CCN(S(=O)(=O)CCNC(=O)CC2CCCCC2)CC1 | i | 1 | i | 4 | . | .
C=CCOC(=O)c1ccc(-n2cncn2)nc1 | i | -8 | i | 4 | 21* | i
Cc1ccc(CN2CCSc3ccc(C(=O)NCc4cccnc4)cc32)cc1 | i | -1 | 6.9* | 0 | 29* | i
Cc1cc(NCCCN(C)C)n2nc(-c3cccs3)cc2n1 | i | 0 | 13* | 14 | 39* | -89*
CN(Cc1cccnc1)C(=O)c1cc(COc2ccc3c(c2)CCCC3)on1 | i | -7 | i | 1 | 2 | i
C[C@H](NC(=O)C(c1ccccc1)c1ccccc1)c1ccccc1 | i | . | 7.9* | . | 6 | i
CC1CC(C)CN(S(=O)(=O)c2ccc(C(=O)N(c3ccccn3)C3CCCCC3)cc2)C1 (stereo unspecified) | i | 3 | i | 6 | 21* | i
CC1CCCCC1NC(=O)CN1C(=O)c2ccccc2S1(=O)=O (stereo unspecified) | i | 6 | i | -1 | . | .
